Laboratory results published in ChEMBL document CHEMBL1137900, “Quinazolinone fungal efflux pump inhibitors. Part 2: In vitro structure-activity relationships of (N-methyl-piperazinyl)-containing derivatives” (Bioorg Med Chem Lett, 2004).
Converted amounts (≈) assume the structure as drawn.

Assays:
[1] = system: Nakaseomyces glabratus; test: In vitro minimum potentiation concentration to achieve an 8-fold reduction in fluconazole MIC against Candida glabrata strain YEM19 (overexpressing both CgDR1 and CgDR2); assay type: functional
Method in brief: (§1)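 Checkerboard assay in RPMI 1640 following the NCCLS M27-A broth dilution method. Fluconazole MIC was measured with and without varying concentrations of efflux pump inhibitor. MPC8 is the lowest inhibitor concentration giving an 8-fold reduction in fluconazole MIC. Some analogues were tested only in an abbreviated format: inhibitor concentration varied at fixed fluconazole of 1/8 and 1/32 MIC.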

[2] = system: Candida albicans; test: In vitro minimum potentiation concentration to achieve an 8-fold reduction in fluconazole MIC against Candida albicans strain YEM15 (overexpressing both CDR1 and CDR2); assay type: functional; method in brief: as §1
[3] = system: Candida albicans; test: In vitro minimum inhibitory concentration against Candida albicans; assay type: functional
Method in brief: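 C. albicans YEM15 (over-expresses CDR1 and CDR2) tested by broth dilution in RPMI 1640 following NCCLS reference method M27-A. The compound was tested alone, without fluconazole, across a range of concentrations, and the MIC was read as intrinsic antifungal activity.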

[4] = system: Candida albicans; test: In vitro concentration to inhibit Candida albicans CDR2 transporter gene over-expressed in Saccharomyces cerevisiae strain YEM171; assay type: functional, organism-based
Method in brief: (§2)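 Yeast strains over-expressing single pumps, inoculum 10^4 cells, incubated at 30 °C in YPD. Inhibitor concentration was varied against one fixed fluconazole concentration. That concentration was the geometric mean of the test strain's fluconazole MIC and that of the parent pump-deleted strain; for YEM172 it was 8 µg/ml.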

[5] = system: Nakaseomyces glabratus; test: In vitro concentration to inhibit Candida glabrata CgCDR2 transporter gene over-expressed in Saccharomyces cerevisiae strain Y218; assay type: functional, organism-based; method in brief: as §2
[6] = system: Candida albicans; test: In vitro concentration to inhibit Candida albicans CDR1 transporter gene over-expressed in Saccharomyces cerevisiae strain YEM172; assay type: functional, organism-based; method in brief: as §2
[7] = system: Nakaseomyces glabratus; test: In vitro concentration to inhibit Candida glabrata CgCDR1 transporter gene over-expressed in Saccharomyces cerevisiae strain Y170; assay type: functional, organism-based; method in brief: as §2
[8] = system: Saccharomyces cerevisiae; test: In vitro concentration required to inhibit 80% growth of Saccharomyces cerevisiae strain Y170 (CgCDR1 over-expressed) after 48 h; assay type: functional
[9] = system: Saccharomyces cerevisiae; test: In vitro concentration required to inhibit 80% growth of Saccharomyces cerevisiae strain Y218 (CgCDR2 over-expressed) after 48 h; assay type: functional
[10] = system: Candida albicans; test: In vitro concentration required against Candida albicans strain YEM 15; assay type: functional
[11] = system: Saccharomyces cerevisiae; test: In vitro concentration required to inhibit 80% growth of Saccharomyces cerevisiae strain YEM139 (PDR5 deleted) after 48 h; assay type: functional
[12] = system: Saccharomyces cerevisiae; test: In vitro concentration required to inhibit 80% growth of Saccharomyces cerevisiae strain YEM171 (CDR2 over-expressed) after 48 h; assay type: functional
[13] = system: Saccharomyces cerevisiae; test: In vitro concentration required to inhibit 80% growth of Saccharomyces cerevisiae strain YEM172 (CDR1 over-expressed) after 48 h; assay type: functional

Row | SMILES | MPC8 [1] [µg/mL] | MPC8 [2] [µg/mL] | other results
1 | COc1ccc(N(C(=O)Nc2ccc(F)cc2)C(C)c2nc3ccc(OCC(N)=O)cc3c(=O)n2N2CCN(C)CC2)c(OC)c1 (configuration not stated) | >32 | >32 | –
2 | COc1ccc(N(C(=O)c2ccc(Cl)cc2)C(C)c2nc3ccccc3c(=O)n2N2CCN(C)CC2)c(OC)c1 (configuration not stated) | >32 | 4 | –
3 | COc1ccc(N(C(=O)Nc2ccc(F)cc2)C(C)c2nc3ccccc3c(=O)n2N2CCN(C)CC2)c(OC)c1 (configuration not stated) | 4 | 4 | –
4 | COc1ccc(N(C(=O)Nc2ccc(F)cc2)C(C)c2nc3ccc(C)cc3c(=O)n2N2CCN(C)CC2)c(OC)c1 (configuration not stated) | 4 | 0.5 | –
5 | CC(c1nc2ccccc2c(=O)n1N1CCN(C)CC1)N(C(=O)Nc1ccc(F)cc1)c1ccc(OCC2CC2)cc1OCC1CC1 (configuration not stated) | 2 | 4 | MIC [3]: 32 µg/mL (≈ 49.9 µM)
6 | COc1ccc(N(C(=O)Nc2ccc(F)cc2)[C@H](C)c2nc3cc(F)ccc3c(=O)n2N2CCN(C)CC2)c(OC)c1 | >32 | >32 | IC50 [4]: > 32 µg/mL; IC50 [5]: > 32 µg/mL; IC50 [6]: > 32 µg/mL; IC50 [7]: > 32 µg/mL
7 | COc1ccc(N(C(=O)c2ccccc2Cl)C(C)c2nc3ccccc3c(=O)n2N2CCN(C)CC2)c(OC)c1 (configuration not stated) | >32 | 4 | –
8 | COc1ccc(NC(C)c2nc3ccccc3c(=O)n2N2CCN(C)CC2)c(OC)c1 (configuration not stated) | >32 | >32 | –
9 | COc1ccc(N(C(=O)Nc2nc3ccccc3s2)C(C)c2nc3ccccc3c(=O)n2N2CCN(C)CC2)c(OC)c1 (configuration not stated) | 16 | 2 | –
10 | COc1ccc(N(C(=O)Nc2ccc(F)cc2)C(C)c2nc3cc(F)ccc3c(=O)n2N2CCN(C)CC2)c(OC)c1 (configuration not stated) | 1 | 0.5 | –
11 | COc1ccc(NC(=O)N(c2ccc(OC)cc2OC)C(C)c2nc3ccccc3c(=O)n2N2CCN(C)CC2)cc1 (configuration not stated) | 2 | 16 | –
12 | OC(Cn1cncn1)(Cn1cncn1)c1ccc(F)cc1F [FLUCONAZOLE] | – | – | MIC [8]: 128 µg/mL (≈ 418 µM); MIC [9]: 2 µg/mL (≈ 6.53 µM); MIC [10]: 128 µg/mL (≈ 418 µM); MIC [11]: 0.5 µg/mL (≈ 1.63 µM); MIC [12]: 8 µg/mL (≈ 26.1 µM); MIC [13]: 128 µg/mL (≈ 418 µM)
13 | COc1ccc(N(C(C)c2nc3ccccc3c(=O)n2N2CCN(C)CC2)S(=O)(=O)c2ccc(Cl)cc2)c(OC)c1 (configuration not stated) | >32 | 32 | –
14 | COc1ccc(N(C(=O)Nc2ccc(F)cc2)C(C)c2nc3ccccc3c(=O)n2N2CCN(C)CC2)cc1 (configuration not stated) | 32 | 8 | –
15 | COc1ccc(N(C(=O)Nc2ccc(F)cc2)C(C)c2nc3ccccc3c(=O)n2N2CCN(C)CC2)cc1OC (configuration not stated) | >32 | >32 | –
16 | COc1ccc(N(C(=O)Nc2ccc(F)cc2)C(C)c2nc3ccc(O)cc3c(=O)n2N2CCN(C)CC2)c(OC)c1 (configuration not stated) | 1 | 16 | –
17 | COc1ccc(N(C(=O)Oc2ccc(Cl)cc2)C(C)c2nc3ccccc3c(=O)n2N2CCN(C)CC2)c(OC)c1 (configuration not stated) | 32 | 32 | –
18 | COc1ccc(N(C(=O)Nc2ccc(C)cc2)C(C)c2nc3ccccc3c(=O)n2N2CCN(C)CC2)c(OC)c1 (configuration not stated) | 4 | 16 | –
19 | CC(c1nc2ccccc2c(=O)n1N1CCN(C)CC1)N(C)C(=O)Nc1ccc(F)cc1 (configuration not stated) | >32 | >32 | –
20 | CCC(=O)Oc1ccc2nc(C(C)N(C(=O)Nc3ccc(F)cc3)c3ccc(OC)cc3OC)n(N3CCN(C)CC3)c(=O)c2c1 (configuration not stated) | 4 | 4 | –
21 | COc1ccc(N(C(=O)Nc2ccc(F)cc2)C(C)c2nc3cc(F)c(F)cc3c(=O)n2N2CCN(C)CC2)c(OC)c1 (configuration not stated) | 0.5 | 0.12 | –

Row | SMILES | MPC8 [1] [µg/mL] | MPC8 [2] [µg/mL] | other results
22 | CC(c1nc2ccccc2c(=O)n1N1CCN(C)CC1)N(C(=O)Nc1ccc(F)cc1)c1ccc(F)cc1F (configuration not stated) | 32 | 8 | –
23 | COc1ccc(N(C(=O)Nc2ccc(F)cc2)C(C)c2nc3ccc(F)cc3c(=O)n2N2CCN(C)CC2)c(OC)c1 (configuration not stated) | 2 | 1 | –
24 | Cc1ccc(N(C(=O)Nc2ccc(F)cc2)C(C)c2nc3ccccc3c(=O)n2N2CCN(C)CC2)c(C)c1 (configuration not stated) | >32 | 8 | –
25 | COc1ccc(N(C(=O)Nc2cccc(C#N)c2)C(C)c2nc3ccccc3c(=O)n2N2CCN(C)CC2)c(OC)c1 (configuration not stated) | 32 | 32 | –
26 | COc1ccccc1N(C(=O)Nc1ccc(F)cc1)C(C)c1nc2ccccc2c(=O)n1N1CCN(C)CC1 (configuration not stated) | >32 | >32 | –
27 | COc1ccc(N(C(=O)Nc2ccccc2)C(C)c2nc3ccccc3c(=O)n2N2CCN(C)CC2)c(OC)c1 (configuration not stated) | 16 | 16 | –
28 | COc1ccc(N(C(=O)Nc2ccc(Cl)cc2)C(C)c2nc3ccccc3c(=O)n2N2CCN(C)CC2)c(OC)c1 (configuration not stated) | 1 | 2 | –
29 | CC(c1nc2ccccc2c(=O)n1N1CCN(C)CC1)N(C(=O)Nc1ccc(F)cc1)c1ccccc1 (configuration not stated) | >32 | >32 | –
30 | COc1cc(OC)c(N(C(=O)Nc2ccc(F)cc2)C(C)c2nc3ccccc3c(=O)n2N2CCN(C)CC2)c(OC)c1 (configuration not stated) | >32 | >32 | –
31 | COc1ccc(N(C(=O)Nc2ccc(F)cc2)C(C)c2nc3c(OC)cccc3c(=O)n2N2CCN(C)CC2)c(OC)c1 (configuration not stated) | 8 | 8 | –
32 | COc1ccc(N(C(=O)NS(=O)(=O)c2ccc(Cl)cc2)C(C)c2nc3ccccc3c(=O)n2N2CCN(C)CC2)c(OC)c1 (configuration not stated) | >32 | >32 | –
33 | COc1ccc(N(C(=O)Nc2ccc(F)cc2)C(C)c2nc3cccc(F)c3c(=O)n2N2CCN(C)CC2)c(OC)c1 (configuration not stated) | 8 | 8 | –
34 | COc1ccc(N(C(=O)Nc2ccc(F)cc2)C(C)c2nc3ccc(OC)cc3c(=O)n2N2CCN(C)CC2)c(OC)c1 (configuration not stated) | 2 | 0.5 | –
35 | COc1ccc(N(C(=O)Nc2ccc(F)cc2)C(C)c2nc3cc(Cl)ccc3c(=O)n2N2CCN(C)CC2)c(OC)c1 (configuration not stated) | 0.5 | 0.12 | –
36 | COc1ccc(N(C(=O)Nc2ccc(F)cc2)C(C)c2nc3ccc(Cl)cc3c(=O)n2N2CCN(C)CC2)c(OC)c1 (configuration not stated) | 2 | 0.25 | –
37 | COc1cccc(N(C(=O)Nc2ccc(F)cc2)C(C)c2nc3ccccc3c(=O)n2N2CCN(C)CC2)c1 (configuration not stated) | >32 | 16 | –
38 | COc1ccc(N(C(=O)NC(C)C)C(C)c2nc3ccccc3c(=O)n2N2CCN(C)CC2)c(OC)c1 (configuration not stated) | >32 | >32 | –
39 | COc1ccc(N(C(=O)Nc2cccc(Cl)c2)C(C)c2nc3ccccc3c(=O)n2N2CCN(C)CC2)c(OC)c1 (configuration not stated) | 4 | 1 | –
40 | COc1ccc(N(C(=O)Nc2ccccc2Cl)C(C)c2nc3ccccc3c(=O)n2N2CCN(C)CC2)c(OC)c1 (configuration not stated) | >32 | >32 | –
41 | COc1ccc(N(C(=O)Nc2ccc(F)cc2)[C@@H](C)c2nc3cc(F)ccc3c(=O)n2N2CCN(C)CC2)c(OC)c1 | 0.5 | 0.25 | IC50 [4]: 16 µg/mL (≈ 27.7 µM); IC50 [5]: 32 µg/mL (≈ 55.3 µM); IC50 [6]: 0.5 µg/mL (≈ 0.864 µM); IC50 [7]: 2 µg/mL (≈ 3.46 µM)
42 | COc1cc(N(C(=O)Nc2ccc(F)cc2)C(C)c2nc3ccccc3c(=O)n2N2CCN(C)CC2)cc(OC)c1OC (configuration not stated) | >32 | 8 | –
